In ChEMBL document CHEMBL3425443, “Improved angiostatic activity of dasatinib by modulation with hydrophobic chains” (ACS Med Chem Lett, 2015):

How the values were obtained:
HEK293 = assay: Cytotoxicity against human HEK293 cells after 72 hrs by MTT assay; assay type: cell-based; conditions: HEK293, 72 h
Summary of the method: (§1)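 Proliferation inhibition measured in human A2780 ovarian carcinoma, ECRF24 immortalized endothelial and HEK-293 embryonic kidney cells; IC50 values in μM reported as means ± SD.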

A2780 = assay: Cytotoxicity against human A2780 cells after 72 hrs by MTT assay; assay type: functional, cell-based; conditions: A2780, 72 h; summary of the method: as §1
[1] = Cytotoxicity against human ECRF24 cells after 72 hrs by MTT assay; assay type: functional, cell-based; conditions: ECRF24, 72 h; summary of the method: as §1
Chorioallantoic membrane = assay: Antiangiogenic activity in chicken embryo chorioallantoic membrane model assessed as inhibition of vasculature formation at 20 uM, iv dosed for 3 consecutive days by FITC-dextran fluorescence angiography; assay type: functional, Gallus gallus
ECRF24 = assay: Angiostatic activity in human ECRF24 cells assessed as inhibition of cell migration after 7 hrs by laser scanner cytometry based wound closure assay; assay type: functional
Summary of the method: (§2)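 ECRF24 endothelial monolayers wounded, then incubated 7 h with compound across a concentration range; wound closure quantified to give migration inhibition. Error bars are standard error of the mean; significance set at p < 0.05 and p < 0.01.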

[2] = Angiostatic activity in human ECRF24 cells assessed as inhibition of cell migration at 50 uM after 7 hrs by laser scanner cytometry based wound closure assay; assay type: functional; conditions: ECRF24, 7 h; summary of the method: as §2
[3] = Selectivity index, ratio of cytotoxic IC50 for HEK293 cells to antiangiogenic activity in chicken embryo chorioallantoic membrane model

SMILES | IC50 (HEK293) [µM] | IC50 (A2780) [µM] | IC50 [1] [µM] | inhibition (INH) (Chorioallantoic membrane) [%] | inhibition (ECRF24) | inhibition at 50 µM [2] [%] | Selectivity Index [3]
CCCCCCCCCCOC(=O)CCC(=O)OCCN1CCN(c2cc(Nc3ncc(C(=O)Nc4c(C)cccc4Cl)s3)nc(C)n2)CC1 | 46 | 22.5 | 30 |  |  |  | 
CCCCCCCCCCCCOC(=O)CCC(=O)OCCN1CCN(c2cc(Nc3ncc(C(=O)Nc4c(C)cccc4Cl)s3)nc(C)n2)CC1 | > 500 | 45 | 27 |  |  |  | 
Cc1nc(Nc2ncc(C(=O)Nc3c(C)cccc3Cl)s2)cc(N2CCN(CCOC(=O)CCC(=O)OCCC(F)(F)C(F)(F)C(F)(F)C(F)(F)C(F)(F)C(F)(F)C(F)(F)C(F)(F)F)CC2)n1 | > 500 | 118 | 96 |  |  |  | 
CCCCCCCCCCCCCCCCCCOC(=O)CCC(=O)OCCN1CCN(c2cc(Nc3ncc(C(=O)Nc4c(C)cccc4Cl)s3)nc(C)n2)CC1 | > 500 | 108 | 105 |  |  |  | 
Cc1nc(Nc2ncc(C(=O)Nc3c(C)cccc3Cl)s2)cc(N2CCN(CCOC(=O)CCC(=O)OCCC(F)(F)C(F)(F)C(F)(F)C(F)(F)C(F)(F)C(F)(F)C(F)(F)C(F)(F)C(F)(F)C(F)(F)F)CC2)n1 | > 500 | 90 | 24 | 18 |  |  | 
CCCCCCCCOC(=O)CCC(=O)OCCN1CCN(c2cc(Nc3ncc(C(=O)Nc4c(C)cccc4Cl)s3)nc(C)n2)CC1 | 52 | 10.6 | 7.8 |  |  |  | 
CCCCCCCCCCCCOC(=O)CCCC(=O)OCCN1CCN(c2cc(Nc3ncc(C(=O)Nc4c(C)cccc4Cl)s3)nc(C)n2)CC1 | > 500 | 53 | 135 |  |  |  | 
CCCCCCCCOC(=O)CCCC(=O)OCCN1CCN(c2cc(Nc3ncc(C(=O)Nc4c(C)cccc4Cl)s3)nc(C)n2)CC1 | 18 | 12 | 18 |  |  |  | 
CCCCCCCCCCOC(=O)CCCC(=O)OCCN1CCN(c2cc(Nc3ncc(C(=O)Nc4c(C)cccc4Cl)s3)nc(C)n2)CC1 | 29 | 119 | 34 |  |  |  | 
Cc1nc(Nc2ncc(C(=O)Nc3c(C)cccc3Cl)s2)cc(N2CCN(CCOC(=O)CCCC(=O)OCCC(F)(F)C(F)(F)C(F)(F)C(F)(F)C(F)(F)C(F)(F)C(F)(F)C(F)(F)C(F)(F)C(F)(F)F)CC2)n1 | > 500 | > 500 | 102 |  |  |  | 
Cc1nc(Nc2ncc(C(=O)Nc3c(C)cccc3Cl)s2)cc(N2CCN(CCO)CC2)n1.O [DASATINIB] | 14.3 | 8.7 | 5.7 | 8 | Dose-dependent effect | 65 | 
CCCCCCCCCCCCCCCCCCOC(=O)CCCC(=O)OCCN1CCN(c2cc(Nc3ncc(C(=O)Nc4c(C)cccc4Cl)s3)nc(C)n2)CC1 | > 500 | 125 | 101 |  |  |  | 
Cc1nc(Nc2ncc(C(=O)Nc3c(C)cccc3Cl)s2)cc(N2CCN(CCOC(=O)CCCC(=O)OCCC(F)(F)C(F)(F)C(F)(F)C(F)(F)C(F)(F)C(F)(F)C(F)(F)C(F)(F)F)CC2)n1 | > 500 | 121 | 57 | 45 | Dose-dependent effect | 15 | 25
Cc1nc(Nc2ncc(C(=O)Nc3c(C)cccc3Cl)s2)cc(N2CCN(CCOC(=O)CCC(=O)OCCC(F)(F)C(F)(F)C(F)(F)C(F)(F)C(F)(F)C(F)(F)F)CC2)n1 | 58 | 130 | 122 |  |  |  | 
Cc1nc(Nc2ncc(C(=O)Nc3c(C)cccc3Cl)s2)cc(N2CCN(CCOC(=O)CCCC(=O)OCCC(F)(F)C(F)(F)C(F)(F)C(F)(F)C(F)(F)C(F)(F)F)CC2)n1 | > 500 | 28.3 | > 500 |  |  |  | 
